What was measured:
[1] = The degree of collagen cross-linking by hydrothermal shrinkage temperature was determined; assay type: functional
In short: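 Purified skin collagen matrices incubated 48 h at room temperature with samples at 4 mM in 85% glycerol; hydrothermal shrinkage onset temperature (Ts) recorded, with untreated matrix as reference. Means of five experiments with SEM; significance versus tannic acid at p<0.05.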

[2] = Effective dose required for antioxidant activity was measured as dose giving 50% decolorization of 2,2-diphenyl-1-picryl-hydrazyl (DPPH); assay type: functional
In short: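 DPPH radical scavenging: compounds serially diluted ([…]), incubated with […] in 75% ethanol for 15 min at room temperature; absorbance read at 550 nm. ED50 (dose giving 50% decolorization) obtained by linear regression of absorbance curves; means of five experiments, SEM reported.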

Structure (SMILES)	Ts [1]	ED50 [2]
O=C(O)c1cc(OCCNC(=O)c2cc(OCCNC(=O)c3cc(O)c(O)c(O)c3)cc(OCCNC(=O)c3cc(O)c(O)c(O)c3)c2)cc(OCCNC(=O)c2cc(OCCNC(=O)c3cc(O)c(O)c(O)c3)cc(OCCNC(=O)c3cc(O)c(O)c(O)c3)c2)c1	57.9 °C	7.4 µM
O=C(O)c1cc(OCCNC(=O)c2cc(OCCNC(=O)c3cc(OCCNC(=O)c4cc(O)c(O)c(O)c4)cc(OCCNC(=O)c4cc(O)c(O)c(O)c4)c3)cc(OCCNC(=O)c3cc(OCCNC(=O)c4cc(O)c(O)c(O)c4)cc(OCCNC(=O)c4cc(O)c(O)c(O)c4)c3)c2)cc(OCCNC(=O)c2cc(OCCNC(=O)c3cc(OCCNC(=O)c4cc(O)c(O)c(O)c4)cc(OCCNC(=O)c4cc(O)c(O)c(O)c4)c3)cc(OCCNC(=O)c3cc(OCCNC(=O)c4cc(O)c(O)c(O)c4)cc(OCCNC(=O)c4cc(O)c(O)c(O)c4)c3)c2)c1	57 °C	4.7 µM
O=C(O)c1cc(OCCNC(=O)c2cc(O)c(O)c(O)c2)cc(OCCNC(=O)c2cc(O)c(O)c(O)c2)c1	58.4 °C	13.7 µM
O=C(O)c1cc(O)c(O)c(O)c1	57.5 °C	14.3 µM
O=C(OC[C@H]1O[C@@H](OC(=O)c2cc(O)c(O)c(OC(=O)c3cc(O)c(O)c(O)c3)c2)[C@H](OC(=O)c2cc(O)c(O)c(OC(=O)c3cc(O)c(O)c(O)c3)c2)[C@@H](OC(=O)c2cc(O)c(O)c(OC(=O)c3cc(O)c(O)c(O)c3)c2)[C@@H]1OC(=O)c1cc(O)c(O)c(OC(=O)c2cc(O)c(O)c(O)c2)c1)c1cc(O)c(O)c(OC(=O)c2cc(O)c(O)c(O)c2)c1	59.5 °C	2.9 µM

From ChEMBL document CHEMBL1135842, “Synthesis and biological activity of polygalloyl-dendrimers as stable tannic acid mimics” (Bioorg Med Chem Lett, 2002)
